Measurements taken from ChEMBL document CHEMBL2434865, “The influence of positional isomerism on G-quadruplex binding and anti-proliferative activity of tetra-substituted naphthalene diimide compounds” (Bioorg Med Chem, 2013).

Experiments:
Homo sapiens [1] = species: Homo sapiens; experiment: Binding affinity to human telomeric quadruplex 5'-FAM-GGGTTAGGGTTAGGGTTAGGG-TAMRA-3' at 2 uM after 3 hrs by HT-FRET assay
How it was run: (§1)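 Oligonucleotides were diluted from 50 µM stock to 400 nM in 60 mM potassium cacodylate pH 7.4, annealed at 95 °C for 10 min, then cooled to RT over 3 h. Ligand came from a 10 mM aqueous stock, was diluted to twice the final level in buffer and mixed 1:1 with DNA, in triplicate. FAM excitation was 450–495 nm and emission 515–545 nm, read every 0.5 °C from 30–100 °C with a 30 s hold. Tm is the first-derivative maximum of the smoothed, normalized curve; ΔTm is relative to DNA without ligand.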

MIA PaCa-2 = experiment: Cytotoxicity against human MIAPaCa2 cells after 96 hrs by SRB assay; format: functional, cell-based; conditions: MIA PaCa-2, 96 h
How it was run: (§2)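 For A549, MCF7, MIA PaCa2 (DMEM with 2 mM glutamine and 10% FCS) and PANC1 (same DMEM), 1000–4000 cells per well were seeded and left 24 h. Compound was added over a concentration range for 96 h at 37 °C in 5% CO2. Cells were fixed with 10% TCA (30 min, 4 °C) and stained with 0.4% SRB in 1% acetic acid for 15 min. Dye was dissolved in 10 mM Tris and read at A540. IC50 was interpolated as the level giving 50% absorbance loss versus untreated cells.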

PANC-1 [2] = experiment: Cytotoxicity against human PANC1 cells after 96 hrs by SRB assay; format: functional, cell-based; conditions: PANC-1, 96 h; how it was run: as §2
[3] = Cytotoxicity against human RCC4 cells after 96 hrs by SRB assay; format: functional, cell-based; conditions: RCC4, 96 h
Homo sapiens [4] = species: Homo sapiens; experiment: Binding affinity to human HSP90B 5'-FAM-GGGCGGGCCAAAGGGAAGGGG-TAMRA-3' at 1 uM after 3 hrs by HT-FRET assay; how it was run: as §1
Homo sapiens [5] = species: Homo sapiens; experiment: Binding affinity to human HSP90A 5'-FAM-GGGCCAAAGGGAAGGGGTGGG-TAMRA-3' at 2 uM after 3 hrs by HT-FRET assay; how it was run: as §1
Homo sapiens [6] = species: Homo sapiens; experiment: Binding affinity to human telomeric quadruplex 5'-FAM-GGGTTAGGGTTAGGGTTAGGG-TAMRA-3' at 1 uM after 3 hrs by HT-FRET assay; how it was run: as §1
A549 = experiment: Cytotoxicity against human A549 cells after 96 hrs by SRB assay; format: functional, cell-based; conditions: A549, 96 h; how it was run: as §2
Homo sapiens [7] = species: Homo sapiens; experiment: Binding affinity to human T-loop 5'-FAM-TATAGCTATATTTTTTTATAGCTATATAMRA-3' at 1 uM after 3 hrs by HT-FRET assay; how it was run: as §1
[8] = Cytotoxicity against human 786-O cells after 96 hrs by SRB assay; format: functional, cell-based; conditions: 786-0, 96 h
How it was run: (§3)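 Monolayer cultures were kept at 37 °C in humidified 5% CO2. Media were RPMI 1640 with 2 mM glutamine, 10% FCS and 1 mM pyruvate for 786-O, and MEM with 2 mM glutamine, 1% amino acids and 10% FCS for WI-38. Cells were exposed to compound over a concentration range for 96 h. Cells were fixed with TCA, stained with SRB, dissolved in 10 mM Tris and read at 540 nm. Values were normalized to untreated controls, and IC50 was interpolated as 50% absorbance reduction.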

Homo sapiens [9] = species: Homo sapiens; experiment: Binding affinity to human HSP90A 5'-FAM-GGGCCAAAGGGAAGGGGTGGG-TAMRA-3' at 1 uM after 3 hrs by HT-FRET assay; how it was run: as §1
Homo sapiens [10] = species: Homo sapiens; experiment: Binding affinity to human T-loop 5'-FAM-TATAGCTATATTTTTTTATAGCTATATAMRA-3' at 2 uM after 3 hrs by HT-FRET assay; how it was run: as §1
WI-38 = experiment: Cytotoxicity against human WI38 cells after 96 hrs by SRB assay; format: cell-based; conditions: WI-38, 96 h; how it was run: as §3
MCF7 = experiment: Cytotoxicity against human MCF7 cells after 96 hrs by SRB assay; format: functional, cell-based; conditions: MCF7, 96 h; how it was run: as §2
Homo sapiens [11] = species: Homo sapiens; experiment: Binding affinity to human HSP90B 5'-FAM-GGGCGGGCCAAAGGGAAGGGG-TAMRA-3' at 2 uM after 3 hrs by HT-FRET assay; how it was run: as §1
PANC-1 [12] = experiment: Ratio of IC50 for human MIAPaCa2 cells to IC50 for human PANC1 cells; format: functional

SMILES	ΔTm (Homo sapiens [1]) [°C]	IC50 (MIA PaCa-2) [nM]	IC50 (PANC-1 [2]) [nM]	IC50 [3] [nM]	ΔTm (Homo sapiens [4]) [°C]	ΔTm (Homo sapiens [5]) [°C]	ΔTm (Homo sapiens [6]) [°C]	IC50 (A549) [nM]	ΔTm (Homo sapiens [7]) [°C]	IC50 [8] [nM]	ΔTm (Homo sapiens [9]) [°C]	ΔTm (Homo sapiens [10]) [°C]	IC50 (WI-38) [nM]	IC50 (MCF7) [nM]	ΔTm (Homo sapiens [11]) [°C]	Ratio IC50 (PANC-1 [12])
COCCCNc1cc2c3c(c(NCCCOC)cc4c3c1C(=O)N(CCCN1CCN(C)CC1)C4=O)C(=O)N(CCCN1CCN(C)CC1)C2=O	16	7050	2500	7600	22	24	< 2	5750	0	16100	22	0	> 25000	17500	26	
CN1CCN(CCCN2C(=O)c3cc(NCC4CCOCC4)c4c5c(cc(NCC6CCOCC6)c(c35)C2=O)C(=O)N(CCCN2CCN(C)CC2)C4=O)CC1	22	137	1100	2200	3	27	< 2	460	0	290	2	0	2800	510	23	
CN1CCN(CCCN2C(=O)c3cc(NC[C@@H]4CCCO4)c4c5c(cc(NC[C@H]6CCCO6)c(c35)C2=O)C(=O)N(CCCN2CCN(C)CC2)C4=O)CC1	15	95	1500	3000	13	23	< 2	160	0	390	21	0	2300	560	17	
CN1CCN(CCN2C(=O)c3cc(NCCCN4CCOCC4)c4c5c(cc(NCCCN6CCOCC6)c(c35)C2=O)C(=O)N(CCN2CCN(C)CC2)C4=O)CC1	31	5	5	300	28	36	26	20	2	160	33	8	180	21	32	
CN1CCN(CCCN2C(=O)c3cc(NCCCN4CCOCC4)c4c5c(cc(NCCCN6CCOCC6)c(c35)C2=O)C(=O)N(CCCN2CCN(C)CC2)C4=O)CC1	34	50	2	610	30	36	29	7	5	440	34	9	300	14	34	
CN1CCN(CCCNc2cc3c4c(c(NCCCN5CCN(C)CC5)cc5c4c2C(=O)N(CCCN2CCOCC2)C5=O)C(=O)N(CCCN2CCOCC2)C3=O)CC1			3													5
